12 compounds from ChEMBL document CHEMBL4354817, “4-(3-Aminoazetidin-1-yl)pyrimidin-2-amines as High-Affinity Non-imidazole Histamine H3 Receptor Agonists with in Vivo Central Nervous System Activity” (J Med Chem, 2019) can be followed below.

Active and inactive are the calls of the source.

For series [1], the target named is T1, Histamine H3 receptor (Homo sapiens, UniProt Q9Y5N1). The series is described as follows: Displacement of [3H]NAMH from human H3R expressed in HEK293T cells incubated for 2 hrs by microbeta scintillation counting analysis. The format is cell-based. The method in brief:
(§1)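 Homogenates of HEK293T cells transiently expressing hH3R or mH3R, harvested 48 h post-transfection, incubated with 2 nM [3H]NAMH and increasing unlabeled ligand in 50 mM Tris–HCl pH 7.4, 2 h at 25 °C. Rapid filtration over 0.5% PEI-coated GF/C filters, scintillation counting. One-site fit; IC50 converted to pKi by Cheng–Prusoff; three experiments in triplicate.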
A general note: Displacement assays read how much labelled ligand stays bound in the presence of the test substance.

The target in series [2] is T1, Histamine H3 receptor. The series is described as follows: Intrinsic activity at human H3R expressed on HEK293T cells assessed as activation of forskolin-induced CRE-driven luciferase activity co-incubated with forskolin for 6 hrs and measured after 30 mins by CRE-luciferase reporter gene assay relative to histamine. The format is functional. The method in brief:
(§2)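 HEK293T cells transiently transfected (PEI method) in suspension with receptor cDNA (1000 ng), CRE-luciferase (2500 ng) and empty pcDEF3; 50.000 cells/well on poly-L-lysine, grown 24 h. Stimulated with increasing ligand concentrations plus 1 μM forskolin, 37 °C, 5% CO2, 6 h. Luciferase reagent (ATP, D-luciferin) added, luminescence read after 30 min at 37 °C. Nonlinear regression; α relative to histamine; three experiments in triplicate.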
A general note: A reporter such as luciferase makes a cellular process visible.

Series [3] addresses T1, Histamine H3 receptor. The experiment in a line: Agonist activity at human H3R expressed on HEK293T cells assessed as inhibition of forskolin-induced CRE-driven luciferase activity co-incubated with forskolin for 6 hrs and measured after 30 mins by CRE-luciferase reporter gene assay. The format is functional. Put shortly:
as §2

Series [4] addresses Cytochrome P450 2C9 (Homo sapiens, UniProt P11712). The experiment in a line: Inhibition of human CYP2C9 expressed in baculovirus infected insect cells using beetle D-luciferin as substrate preincubated for 30 mins followed by NADPH addition and measured after 30 mins by CYP450-Glo assay. The format is ADME.
In series [5] the target is Cytochrome P450 2D6 (Homo sapiens, UniProt P10635). The series is described as follows: Inhibition of human CYP2D6 expressed in baculovirus infected insect cells using beetle D-luciferin as substrate preincubated for 30 mins followed by NADPH addition and measured after 30 mins by CYP450-Glo assay. The series is classed as ADME.
Cytochrome P450 2D6, sequence (P10635 whole entry): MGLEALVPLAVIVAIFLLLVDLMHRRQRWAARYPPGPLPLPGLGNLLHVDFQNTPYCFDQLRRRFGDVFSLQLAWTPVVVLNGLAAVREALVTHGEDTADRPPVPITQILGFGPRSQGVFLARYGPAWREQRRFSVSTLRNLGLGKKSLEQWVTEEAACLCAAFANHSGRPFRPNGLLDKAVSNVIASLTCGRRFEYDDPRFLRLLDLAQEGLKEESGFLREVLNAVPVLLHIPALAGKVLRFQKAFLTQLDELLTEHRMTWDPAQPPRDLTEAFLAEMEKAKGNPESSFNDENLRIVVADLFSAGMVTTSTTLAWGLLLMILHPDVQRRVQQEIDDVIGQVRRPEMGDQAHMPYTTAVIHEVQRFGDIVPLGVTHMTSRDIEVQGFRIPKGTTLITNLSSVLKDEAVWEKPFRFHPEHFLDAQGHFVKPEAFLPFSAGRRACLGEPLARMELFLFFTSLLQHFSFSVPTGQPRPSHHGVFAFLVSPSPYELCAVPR
The target in series [6] is T2, Histamine H4 receptor (Homo sapiens, UniProt Q9H3N8). The experiment in a line: Intrinsic activity at human H4R expressed on HEK293T cells assessed as activation of forskolin-induced CRE-driven luciferase activity co-incubated with forskolin for 6 hrs and measured after 30 mins by CRE-luciferase reporter gene assay relative to histamine. The format is functional. Put shortly: as §2
T2 sequence (Q9H3N8 whole entry): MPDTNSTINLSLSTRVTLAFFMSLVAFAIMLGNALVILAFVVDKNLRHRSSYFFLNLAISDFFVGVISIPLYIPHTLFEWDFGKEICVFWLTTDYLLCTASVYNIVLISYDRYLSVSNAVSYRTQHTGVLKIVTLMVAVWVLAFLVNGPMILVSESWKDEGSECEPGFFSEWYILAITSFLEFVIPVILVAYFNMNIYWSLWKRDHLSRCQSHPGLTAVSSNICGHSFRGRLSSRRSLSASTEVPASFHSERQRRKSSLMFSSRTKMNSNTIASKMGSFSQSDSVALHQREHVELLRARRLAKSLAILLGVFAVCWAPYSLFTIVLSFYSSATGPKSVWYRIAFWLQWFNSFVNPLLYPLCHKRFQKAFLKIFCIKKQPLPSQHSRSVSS

The nature of series [7]: Intrinsic clearance in rat liver microsomes at 50 uM measured up to 45 mins by UPLC/MS analysis. The series is classed as ADME, Microsome. Particulars: read-out: CLH.
The target of series [8] is T3, Histamine H4 receptor (Mus musculus, UniProt Q91ZY2).
T3 sequence (Q91ZY2 whole entry): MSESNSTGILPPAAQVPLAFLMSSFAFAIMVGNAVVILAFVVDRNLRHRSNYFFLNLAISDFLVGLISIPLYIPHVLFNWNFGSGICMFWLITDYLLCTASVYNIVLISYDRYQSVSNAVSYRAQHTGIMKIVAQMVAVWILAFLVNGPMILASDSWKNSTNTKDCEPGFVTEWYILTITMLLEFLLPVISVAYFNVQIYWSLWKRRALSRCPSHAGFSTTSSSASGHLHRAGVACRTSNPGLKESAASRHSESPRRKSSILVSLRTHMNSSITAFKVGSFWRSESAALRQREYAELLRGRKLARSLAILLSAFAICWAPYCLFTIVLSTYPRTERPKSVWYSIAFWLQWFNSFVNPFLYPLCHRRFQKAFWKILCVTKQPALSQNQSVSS
The series is described as follows: Displacement of [3H]histamine from mouse H4R expressed in HEK293T cells incubated for 2 hrs by microbeta scintillation counting analysis. The series is classed as cell-based. The method in brief:
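mH4R-expressing HEK293T homogenates incubated with 30 nM [3H]histamine and increasing unlabeled ligand in 50 mM Tris–HCl pH 7.4, 2 h at 25 °C. Filtered over 0.5% PEI-coated GF/C filters; bound radioactivity counted. One-site fit, Cheng–Prusoff conversion to pKi.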

Series [9] is described as follows: Intrinsic clearance in mouse liver microsomes at 50 uM measured up to 45 mins by UPLC/MS analysis. The series is classed as ADME, Microsome. As to conditions: read-out: CLH. (In general: Microsomes from liver hold many membrane-bound enzymes, among them those of drug oxidation.)
Series [10] concerns Mus musculus. The experiment in a line: Effect on social recognition in C57Bl6 mouse assessed as change in time spent with familiar juvenile at 5 mg/kg, ip administered 30 mins prior to training trial. The series is classed as ADME, organism-based. Particulars: in vivo, 0.5 h. The method in brief:
(§3)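 Male C57Bl6 mice, 8–9 weeks. Session 1: 10 min arena habituation with two empty wire cups. 24 h later, 10 min with juvenile (4–5 weeks) under one cup; 1 h later, 10 min test with familiar plus novel juvenile. 5 mg/kg or vehicle i.p. 30 min before second session. Blind video scoring of exploration; sociability and discrimination indices; 10–11 mice/group.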

In series [11] the target is T4, Histamine H3 receptor (Mus musculus, UniProt P58406). The series is described as follows: Agonist activity at mouse H3R expressed on HEK293T cells assessed as inhibition of forskolin-induced CRE-driven luciferase activity co-incubated with forskolin for 6 hrs and measured after 30 mins by luciferase reporter gene assay. The series is classed as functional. Put shortly: as §2
T4 sequence (P58406 whole entry): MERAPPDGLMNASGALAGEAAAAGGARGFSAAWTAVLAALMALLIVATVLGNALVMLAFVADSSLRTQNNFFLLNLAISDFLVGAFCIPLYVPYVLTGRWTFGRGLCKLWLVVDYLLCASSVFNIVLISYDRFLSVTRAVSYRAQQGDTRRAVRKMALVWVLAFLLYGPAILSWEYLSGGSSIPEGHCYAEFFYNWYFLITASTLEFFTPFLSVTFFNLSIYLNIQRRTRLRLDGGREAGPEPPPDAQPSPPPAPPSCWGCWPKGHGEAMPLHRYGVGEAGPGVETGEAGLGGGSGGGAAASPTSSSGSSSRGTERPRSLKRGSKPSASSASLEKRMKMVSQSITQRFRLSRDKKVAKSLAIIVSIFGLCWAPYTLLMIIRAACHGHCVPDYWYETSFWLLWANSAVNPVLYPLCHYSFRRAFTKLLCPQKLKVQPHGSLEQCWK

Series [12] is described as follows: Half life in rat liver microsomes at 50 uM measured up to 45 mins by UPLC/MS analysis. The format is ADME, Microsome. Particulars: 0.75 h.
In series [13] the target is T1, Histamine H3 receptor. The series is described as follows: Agonist activity at human H3R expressed on HEK293T cells by [35S]GTPgammaS binding assay. The series is classed as functional. The method in brief: (§4)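 [35S]GTPγS accumulation measured on homogenates of HEK293T cells transiently expressing hH3R, with increasing ligand concentrations; α expressed relative to histamine. At least three experiments in triplicate.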

For series [14], the target named is T5, Histamine H4 receptor (Mus musculus) (UniProt Q91ZY2).
T5 sequence (whole entry): T3 sequence (Q91ZY2 whole entry)
The series is described as follows: Intrinsic activity at mouse H4R expressed on HEK293T cells assessed as activation of forskolin-induced CRE-luciferase reporter gene activity co-incubated with forskolin for 6 hrs and measured after 30 mins by luciferase reporter gene assay. The series is classed as functional. The method in brief:
as §2

Series [15] has as its target Histamine H2 receptor (Homo sapiens) (UniProt P25021). The series is described as follows: Agonist activity at human H2R expressed on HEK293T cells assessed as inhibition of forskolin-induced CRE-driven luciferase activity up to 10 uM pre-incubated with forskolin for 6 hrs and measured after 30 mins by luciferase reporter gene assay. The format is functional. Put shortly:
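HEK293T cells transfected in suspension with H2R cDNA (2500 ng), CRE-luciferase (2500 ng) and empty pcDEF3; 50.000 cells/well, grown 24 h before ligand stimulation. Luminescence read 30 min after luciferase reagent (ATP, D-luciferin) at 37 °C. Dose–response curves fitted by nonlinear regression.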

Series [16] relates to Mus musculus. The series is described as follows: Effect on social recognition in C57Bl6 mouse assessed as change in time spent in exploring cage at 5 mg/kg, ip administered 30 mins prior to training trial. The format is ADME, organism-based. As to conditions: in vivo, 0.5 h. The method in brief: as §3
Series [17] concerns the target T2, Histamine H4 receptor. The series is described as follows: Agonist activity at human H4R expressed on HEK293T cells assessed as inhibition of forskolin-induced CRE-driven luciferase activity co-incubated with forskolin for 6 hrs and measured after 30 mins by CRE-luciferase reporter gene assay. The series is classed as functional. The method in brief: as §2
For series [18], the target named is T4, Histamine H3 receptor. The series is described as follows: Displacement of [3H]NAMH from mouse H3R expressed in HEK293T cells incubated for 2 hrs by microbeta scintillation counting analysis. The format is cell-based. The method in brief:
as §1

Series [19] relates to Mus musculus. The series is described as follows: Effect on social recognition in C57Bl6 mouse assessed as change in time spent with novel juvenile at 5 mg/kg, ip administered 30 mins prior to training trial. The format is ADME, organism-based. As to conditions: in vivo, 0.5 h. Put shortly:
as §3

For series [20], the target named is T1, Histamine H3 receptor. The series is described as follows: Intrisic activity at human H3R expressed on HEK293T cells by [35S]GTPgammaS binding assay relative to histamine. The format is functional. The method in brief:
as §4

For series [21], the target named is Cytochrome P450 3A4 (Homo sapiens, UniProt P08684). The experiment in a line: Inhibition of human CYP3A4 expressed in baculovirus infected insect cells using beetle D-luciferin as substrate preincubated for 30 mins followed by NADPH addition and measured after 30 mins by CYP450-Glo assay. The format is ADME.
Cytochrome P450 3A4, sequence (P08684 whole entry): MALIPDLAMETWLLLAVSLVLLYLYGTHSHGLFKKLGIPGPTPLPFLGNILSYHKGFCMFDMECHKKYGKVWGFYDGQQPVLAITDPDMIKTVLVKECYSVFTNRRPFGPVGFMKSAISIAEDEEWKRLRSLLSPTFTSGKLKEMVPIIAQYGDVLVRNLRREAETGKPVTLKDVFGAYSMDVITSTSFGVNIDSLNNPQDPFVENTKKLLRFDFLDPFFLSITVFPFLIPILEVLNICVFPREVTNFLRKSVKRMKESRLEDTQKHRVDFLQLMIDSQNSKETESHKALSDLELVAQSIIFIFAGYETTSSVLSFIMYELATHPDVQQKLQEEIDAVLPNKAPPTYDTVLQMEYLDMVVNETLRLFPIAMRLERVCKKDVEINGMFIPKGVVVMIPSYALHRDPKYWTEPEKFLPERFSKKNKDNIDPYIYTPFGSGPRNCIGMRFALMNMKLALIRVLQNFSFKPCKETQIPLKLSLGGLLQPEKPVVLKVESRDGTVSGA
Series [22] deals with Mus musculus. The series is described as follows: Effect on social recognition in C57Bl6 mouse assessed as change in behavior at 5 mg/kg, ip administered 30 mins prior to training trial. The series is classed as ADME, organism-based. Particulars: in vivo, 0.5 h. Put shortly: as §3
Series [23] deals with Histamine H3 receptor (Mus musculus) (UniProt P58406). The experiment in a line: Intrinsic activity at mouse H3R expressed on HEK293T cells assessed as activation of forskolin-induced CRE-luciferase reporter gene activity co-incubated with forskolin for 6 hrs and measured after 30 mins by luciferase reporter gene assay. The format is functional. The method in brief:
as §2

Series [24] has as its target T2, Histamine H4 receptor. The experiment in a line: Displacement of [3H]histamine from human H4R expressed in HEK293T cells incubated for 2 hrs by microbeta scintillation counting analysis.
The nature of series [25]: Half life in mouse liver microsomes at 50 uM measured up to 45 mins by UPLC/MS analysis. The series is classed as ADME, Microsome.
Series [26] deals with T3, Histamine H4 receptor. The series is described as follows: Agonist activity at mouse H4R expressed on HEK293T cells assessed as inhibition of forskolin-induced CRE-driven luciferase activity co-incubated with forskolin for 6 hrs and measured after 30 mins by luciferase reporter gene assay. The format is functional. Put shortly: as §2

T1 sequence (Q9Y5N1 whole entry): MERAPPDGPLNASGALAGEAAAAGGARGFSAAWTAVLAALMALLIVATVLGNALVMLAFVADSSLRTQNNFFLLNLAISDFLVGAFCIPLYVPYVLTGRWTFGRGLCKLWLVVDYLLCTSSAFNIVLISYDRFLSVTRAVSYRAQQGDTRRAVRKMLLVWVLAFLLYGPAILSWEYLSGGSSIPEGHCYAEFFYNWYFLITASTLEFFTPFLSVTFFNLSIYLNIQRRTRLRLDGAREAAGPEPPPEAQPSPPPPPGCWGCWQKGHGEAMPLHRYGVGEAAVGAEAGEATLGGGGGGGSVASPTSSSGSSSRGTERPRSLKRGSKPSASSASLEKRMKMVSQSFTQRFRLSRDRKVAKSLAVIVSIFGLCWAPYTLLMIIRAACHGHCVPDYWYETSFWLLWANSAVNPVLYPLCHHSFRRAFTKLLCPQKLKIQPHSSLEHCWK
Histamine H3 receptor (Mus musculus), sequence (P58406 whole entry): as the sequence (P58406 whole entry) above
Histamine H2 receptor (Homo sapiens), sequence (P25021 whole entry): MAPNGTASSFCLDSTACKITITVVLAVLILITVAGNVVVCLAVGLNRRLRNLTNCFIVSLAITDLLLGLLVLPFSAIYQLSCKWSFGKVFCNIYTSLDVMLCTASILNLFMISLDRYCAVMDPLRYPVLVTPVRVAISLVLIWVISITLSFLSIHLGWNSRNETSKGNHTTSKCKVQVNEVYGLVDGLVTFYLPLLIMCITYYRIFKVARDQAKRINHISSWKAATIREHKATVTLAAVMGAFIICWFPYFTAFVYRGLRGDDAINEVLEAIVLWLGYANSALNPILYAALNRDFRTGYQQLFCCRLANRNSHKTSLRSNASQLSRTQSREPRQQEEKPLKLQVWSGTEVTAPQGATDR
Cytochrome P450 2C9, sequence (P11712 whole entry): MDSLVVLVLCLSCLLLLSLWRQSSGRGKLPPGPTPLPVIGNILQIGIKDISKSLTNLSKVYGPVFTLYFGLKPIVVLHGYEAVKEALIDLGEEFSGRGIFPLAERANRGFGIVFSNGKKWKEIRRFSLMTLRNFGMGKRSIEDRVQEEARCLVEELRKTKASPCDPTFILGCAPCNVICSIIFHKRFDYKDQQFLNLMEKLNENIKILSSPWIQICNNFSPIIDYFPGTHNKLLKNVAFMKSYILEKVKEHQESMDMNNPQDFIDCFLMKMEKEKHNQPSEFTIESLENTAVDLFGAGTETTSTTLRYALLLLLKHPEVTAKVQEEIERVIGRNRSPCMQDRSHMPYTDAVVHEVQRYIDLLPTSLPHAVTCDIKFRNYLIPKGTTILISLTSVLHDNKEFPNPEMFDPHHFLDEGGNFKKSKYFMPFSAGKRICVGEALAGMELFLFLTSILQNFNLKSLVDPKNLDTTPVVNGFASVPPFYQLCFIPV

By Ki is commonly meant the equilibrium dissociation constant of an inhibitor or competing ligand from its target. The EC50 is the midpoint of the concentration-response curve. Regarding `Cc1cc(N2CC(N)C2)nc(N)n1`, the affinity in series [1], expressed as Ki, was 50.1 nM. Further, the Intrinsic activity in [2] was 0.9. Moreover, the EC50 in series [3] is 15.8 nM.
For `CNC1CN(c2cc(C)nc(N)n2)C1`, in that order: 31.6 nM, 0.8 and 10 nM.
The like results for `CNC1CN(c2cc(C(C)C)nc(N)n2)C1` were, in that order, 100 nM, 0.7 and 12.6 nM.
For `CC(C)NC1CN(c2ccnc(N)n2)C1`, in that order: 39.8 nM, 1.2 and 3.16 nM.
For `Cc1cc(N2CC(N(C)C)C2)nc(N)n1`, affinity in series [1] was put at a Ki of 316 nM. In addition, the Intrinsic activity in series [2] was 0.9. In [3], the EC50 is 39.8 nM.
For `CC(C)c1cc(N2CC(N)C2)nc(N)n1`, in that order: 200 nM, 0.7 and 79.4 nM.
As to `CCc1cc(N2CC(N(C)C)C2)nc(N)n1`, the Ki in [1] was 251 nM. In addition, in series [2], the Intrinsic activity was 0.8. For the same compound, the half-maximal effective concentration (EC50) in [3] is 63.1 nM.
The like results for `CCC(C)NC1CN(c2ccnc(N)n2)C1` (racemic) were, in that order, 12.6 nM, 1.1 and 2 nM.
The like results for `CCNC1CN(c2ccnc(N)n2)C1` were, in that order, 10 nM, 1 and 0.631 nM.
For `CC(C)CNC1CN(c2ccnc(N)n2)C1`, in that order: 39.8 nM, 1.1 and 5.01 nM.
For the compound `Nc1nccc(N2CC(N3CCCC3)C2)n1`, in [1], affinity was put at a Ki of 39.8 nM. In addition, the Intrinsic activity in [2] was determined as 1.3. Further, the half-maximal effective concentration (EC50) in [3] is 7.94 nM.
What is called IC50 is the concentration at which inhibition is half-maximal. The low end stands for greater potency in that assay, the high end for weaker potency in that assay. As usually defined, the half-life is the time needed for the level to fall by half in the phase considered. Read a low half-life as fast loss. With `CCCNC1CN(c2ccnc(N)n2)C1.O.O=C(O)/C=C/C(=O)O`, the IC50 in series [4], in series [5] and in series [21] was more than 25000 nM in each case. The Intrinsic activity worked out at 1.1 in series [6]; 1.1 in series [14]; 1.2 in [2]; 0.5 in series [20]; 1.2 in series [23]. The CLint scaled at 50 µM in [7] was determined as 7.9 mL/min/kg; in series [9], 20.7 mL/min/kg. The Ki in [8] was 15.8 nM; in series [1], 3.16 nM; in series [18] it was 1 nM; in [24] it was 7.94 nM. The Activity result in series [10], in series [16], in series [19] and in series [22] was “Non-Toxic” throughout. The EC50 is 0.1 nM in [11]; 3.98 nM in [13]; 3.16 nM in series [17]; 0.316 nM in series [3]; 1 nM in series [26]. This compound also showed a t1/2 in series [12] of 3.98 h. Moreover, the result in series [15] was inactive. Moreover, the half-life at 50 µM in series [25] was determined as 2.18 h.
